The source made the active and inactive calls. The calls are words filed in the database; no cut-off is given here.

In series [1] the test system is Mus musculus. The experiment in a line: Anti-pentylenetetrazole activity; - denotes inactive up to 600 mg/kg. Format: functional, organism-based. On the set-up: dose 600 mg/kg. The gist of the method: (§1)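 Phase I screen in mice run by the NINCDS Antiepileptic Drug Development Program. Four mice per dose, scored 0.5 and 4 h after dosing, for protection against seizures induced by 85 mg/kg subcutaneous pentylenetetrazole. Dose levels were 30, 100, 300 and 600 mg/kg. Activity is the lowest dose at which at least one of four animals is protected, confirmed in a second trial.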

Series [2] is filed under the species Mus musculus. In words: (§2) Effective dose against maximal electroshock seizures in mice, at 0.5 hr. It is filed as functional. An outline of the steps:
(§3)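 Phase II quantification in mice by the NINCDS Anticonvulsant Drug Development Program. Median effective dose against maximal electroshock-induced seizures, measured at the time of peak effect, 0.5 h. The 95% confidence intervals come from probit analysis.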

For series [3], the system named is Mus musculus. In words: Tested for anti maximal electroshock activity at 4 h; - denotes inactive up to 600 mg/kg. It is filed as functional, organism-based. Further details: dose 600 mg/kg. The gist of the method: (§4)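 Phase I screen in mice run by the NINCDS Antiepileptic Drug Development Program. Four mice per dose, scored 0.5 and 4 h after dosing, for prevention of tonic hindlimb extension following maximal electroshock. Doses were 30, 100, 300 or 600 mg/kg. Activity is the lowest dose protecting at least one of four animals, provided a second trial confirms it.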
(In the maximal electroshock model the usual endpoint is tonic extension of the hind limbs.)

Series [4] is described as follows: Tested for Neurotoxicity in rotarod test. It is filed as toxicity, organism-based. To be noted: mouse, in vivo. The gist of the method:
(§5)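 Phase I rotarod neurotoxicity in mice, run by the NINCDS Antiepileptic Drug Development Program. Doses were 30, 100, 300 or 600 mg/kg. Deaths from respiratory depression were counted among four animals given 600 mg/kg.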

The test system of series [5] is Mus musculus. The experiment in a line: Tested for rotarod neurotoxicity, number of deaths from respiratory depression among four animals given a dose 600 mg/kg was reported. On the set-up: dose 600 mg/kg. It is filed as organism-based. To be noted: in vivo. For orientation: The rotarod test checks motor coordination on a turning rod.
The test system of series [6] is Mus musculus. In words: Tested for anti-pentylenetetrazole activity in mice at 4 h; - denotes inactive up to 600 mg/kg. Format: functional, organism-based. Further details: dose 600 mg/kg. The gist of the method: as §1
Series [7] has as its system Mus musculus. The experiment in a line: Anti-pentylenetetrazole activity at 0.5 h; - denotes inactive up to 600 mg/kg. Further details: dose 600 mg/kg. It is filed as functional, organism-based. An outline of the steps: as §1
A short description of series [8]: Tested for rotarod neurotoxicity at dose 300 mg/kg. Format: organism-based. On the set-up: dose 300 mg/kg. To be noted: mouse, in vivo. The gist of the method: as §5
Series [9] deals with Mus musculus. The experiment in a line: Tested for anti maximal electroshock activity at 4 h; += Compound is active at 300 mg/kg. On the set-up: dose 300 mg/kg. Format: functional, organism-based. An outline of the steps:
as §4

Series [10] is filed under the species Mus musculus. The experiment in a line: Effective dose against maximal electroshock seizures in mice, at 0.5 h. Format: functional. The gist of the method: as §3
Series [11] relates to Mus musculus. In words: Tested for rotarod neurotoxicity, number of deaths from respiratory depression among four animals given a dose 600 mg/kg was reported. To be noted: in vivo.
Series [12] has as its system Mus musculus. The experiment in a line: Anti-pentylenetetrazole activity at 0.5 hr in mice […]; +=Compound is active at 300 mg/kg. It is filed as functional, organism-based. An outline of the steps:
as §1

In series [13] the test system is Mus musculus. In words: Tested for anti maximal electroshock activity at 0.5 hr at dose 100 mg/kg; ++=Compound is active at 100 mg/kg. It is filed as functional, organism-based. The gist of the method: as §4
In series [14] the test system is Mus musculus. In words: Tested for rotarod neurotoxicity, number of deaths from respiratory depression among four animals given a dose 600 mg/kg was reported.
Series [15] is filed under the species Mus musculus. The description is as §2. It is filed as functional. The gist of the method:
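Phase II quantification in mice under the NINCDS Antiepileptic Drug Development Program. Protection against maximal electroshock, scored as prevention of tonic hindlimb extension, was measured at the time of peak effect, 0.5 h after dosing. Median effective dose was derived by probit analysis with 95% confidence intervals.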
This is another data set of the same source.

A short description of series [16]: Tested for neurotoxicity in rotarod test. To be noted: mouse, in vivo. It is filed as toxicity, organism-based. The gist of the method: as §5
Series [17] relates to Mus musculus. In words: Tested for rotarod neurotoxicity, number of deaths from respiratory depression among four animals given a dose 600 mg/kg was reported; inactive. It is filed as functional.
Series [18] has as its system Mus musculus. The experiment in a line: Tested for anti maximal electroshock activity at 0.5 hr […]; += Compound is active at 300 mg/kg. It is filed as functional, organism-based. An outline of the steps: as §4
Series [19] deals with Mus musculus. In words: Anti-pentylenetetrazole activity at 0.5 hr in mice […]; += Compound is active at 300 mg/kg. It is filed as functional, organism-based. An outline of the steps: as §1

With `O=C1CC(CNCc2ccccc2)C(=O)N1Cc1ccccc1` (stereo not given), the PTZ result in [1] and in series [6] was “Not toxic” in each case. For the same molecule, in series [2], it took a dose of 136 mg/kg to reach the 50% effect level (ED50). Further, in series [3], the MES result was “Not toxic”. Besides, the TD50 (usually the 50% point of the dose-response relation for the toxic effect studied) in [4] is 267 mg/kg. Moreover, the NT in series [5] was 4.

With `CC1(CN)CC(=O)N(Cc2ccccc2)C1=O` (stereo not given), the PTZ result in series [7] and in [6] was “Not toxic” in each case. For the same molecule, the TD50 in series [8] came to 228 mg/kg. In series [9], the MES result was “active at 300 mg/kg”. Moreover, in [10], the ED50 (commonly the dose at which the effect has come halfway, by size or by number of responders) came to 66.4 mg/kg. This molecule came in with an NT in series [11] of 2.

For the molecule `CC(=O)NCC1(C)CC(=O)N(Cc2ccccc2)C1=O` (stereo not given), the PTZ entry is “active at 300 mg/kg” in series [12] and “Not toxic” in series [6]. Also, the MES result is “active at 100 mg/kg” in series [13] and “Not toxic” in series [3]. The molecule further yielded an NT in series [14] of 0.

`CN1C(=O)CC(C)(c2ccccc2)C1=O` (stereo not given) [METHSUXIMIDE]: the ED50 in [15] is 76.3 mg/kg.

`CN1C(=O)CC(c2ccccc2)C1=O` (stereo not given) [PHENSUXIMIDE] yielded an ED50 in series [15] of 112 mg/kg.

As to `Cl.NCC1CC(=O)N(Cc2ccccc2)C1=O` (stereo not given), the PTZ result in [7] and in series [6] was “Not toxic” in each case. The TD50 in series [16] stood at 268 mg/kg. Besides, in series [3], the MES entry is “Not toxic”. This molecule also yielded an ED50 in series [10] of 108 mg/kg. Further, in series [11], the NT came out at 4.

In [17], `CC(=O)NCC1CC(=O)N(Cc2ccccc2)C1=O` (stereo not given) registered an NT of 0. In addition, the MES entry was “active at 300 mg/kg” in series [18] and “Not toxic” in [3]. In addition, the PTZ entry in [6] is “Not toxic”; in [19] it was “active at 300 mg/kg”.

(Values after ChEMBL document CHEMBL1122372, “Synthesis of aminomethyl-substituted cyclic imide derivatives for evaluation as anticonvulsants” (J Med Chem, 1983).)
